APP 5'UTR act = APP 5'UTR luciferase reporter activation | SH-SY5Y APP 5'UTR luciferase reporter, luminescence; zero percent = DMSO vehicle wells | activation, % at 2 µM | 1% of 190,000 active | AID 1276;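 active = activation above a set limit, based on mean plus 3 SD of controls, cut at about 140% in these data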
STAT3 inh-1 = inhibitors of IL-6 induced STAT3 signaling | inhibition, % at 5.5 µM | U3A cells, IL-6 STAT3-luciferase reporter, luminescence; host cell line lacks STAT1 | 0.89% of 190,000 active;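 active = inhibition above the mean inhibition across all screened compounds plus 3 SD, cut at about 44% in these data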;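 also: 0% = DMSO only wells and 100% = 100 µM nifuroxazide control wells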
NF-kB expr up = raises NF-kB expression in human neuronal cells | 1.6% of 190,000 active | NF-kB reporter expression; active compounds read high | fold change at 12.5 µM; in the data active = fold change above about 3.3
STAT1 activator = increases IFN-gamma driven STAT1 reporter signal; NIH 3T3 STAT1-luciferase reporter, luminescence; 100% = IFN-gamma alone, no compound; activation (% of control), % at 5.5 µM; 2.6% of 200,000 active;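 active = activation above the screen-wide mean activation plus 3 SD, cut at about 130% in these data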;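 also: raw ratio to IFN-gamma control signal so 100% means no change and 0% no light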
STAT1 inh = reduces IFN-gamma driven STAT1 reporter signal; NIH 3T3 STAT1-luciferase reporter, luminescence; inhibition, % at 5.5 µM; 0.35% of 200,000 active;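 active = inhibition above a set limit, the mean inhibition across all tested compounds plus 3 SD, cut at about 34% in these data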;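 also: 0% = IFN-gamma with DMSO and 100% = IFN-gamma with 300 µM nifuroxazide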
STAT3 act = STAT3 signaling activation; U3A cells, IL-6 STAT3-luciferase reporter, luminescence; 100% = signal with IL-6 EC80 alone; activation (% of control), % at 5.6 µM; 0.91% of 190,000 active; AID 871;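 active = activation above the screen-wide mean of compound activation plus 3 SD, cut at about 130% in these data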;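 also: 0% = background luminescence of wells with medium and substrate only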
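Material: STAT1-lacking human U3A cells, STAT3 luciferase reporter | Benchmarks: IL-6-only wells as 100% reference | Probe or stimulus: IL-6 (33 ng/mL) | Timing: Compound 1 h, then IL-6 6 h at 37 °C | Detection: Luminescence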
STAT3 inh-2 = STAT3 inhibition, confirmation assay. inhibition, % at 5.7 µM. 45% of 1,200 active. shares compounds with STAT3 inh-1. U3A cells, IL-6 STAT3 luciferase reporter, luminescence; cell line lacks STAT1;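 active = inhibition above the hit cutoff computed for the primary STAT3 screen, cut at about 44% in these data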;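 also: 0% = IL-6 plus DMSO and 100% = IL-6 plus nifuroxazide control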
NFkB inh STAT3ct = inhibits NF-kappaB, counter-screen to STAT3 inhibitors. shares compounds with STAT3 inh-1. HEK293T NF-kB luciferase reporter, TNF-alpha induced. inhibition, % at 5.7 µM. 36% of 1,200 active;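 active = inhibition above the mean of solvent-only control wells plus 3 SD, cutoff set per campaign, cut at about 13% in these data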;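 also: 0% = TNF-alpha with DMSO and 100% = TNF-alpha with MG high control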
STAT1 inh STAT3c = STAT1 inhibition in STAT3 inhibitor counter-screen | 27% of 1,200 active | shares compounds with STAT3 inh-1 | inhibition, % at 5.7 µM | AID 1317 | NIH 3T3 STAT1-luciferase reporter, IFN-gamma induced, luminescence;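 active = inhibition above the mean plus 3 SD of solvent-only control wells, limit set per screening run, cut at about 16% in these data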;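 also: 0% = DMSO with IFN-gamma and 100% = nifuroxazide control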
Active calls of the source: *; . = not tested or not shown. The list is not random: actives were taken first. Their share in the collection is about 4.9%.

SMILES	APP 5'UTR act	STAT3 inh-1	NF-kB expr up	STAT1 activator	STAT1 inh	STAT3 act	others
COc1cccc(C(=O)Nc2cccc(C(C)=O)c2)c1	9	-5	1.7	118	-21	104
O=C(Nc1ccc(Br)cc1)c1ccc(CSC2=NCCS2)cc1	54	56*	1.3	121	-23	61	STAT3 inh-2=35;NFkB inh STAT3ct=-11;STAT1 inh STAT3c=-31
Cc1ccc(-c2cc(-c3ccccc3)no2)c(O)c1	276*	49*	3.7*	113	-14	56	STAT3 inh-2=7;NFkB inh STAT3ct=18*;STAT1 inh STAT3c=-21
CCCCNC(=O)NCc1cnn(C)c1C	-2	20	1.3	100	-1	85
O=C(NCCC1=CCCCC1)c1ccc(Cl)cc1	228*	47*	5.5*	99	0	64	STAT3 inh-2=4;NFkB inh STAT3ct=-28;STAT1 inh STAT3c=-113
Cc1ccc(CC(=O)Nc2ccncc2)cc1	-11	46*	0.91	73	29	62	STAT3 inh-2=52*;NFkB inh STAT3ct=11;STAT1 inh STAT3c=24*
CCCCCCCn1c2c(c(=N)c3c1CCC3)CCCC2	-22	81*	1.5	76	24	34	STAT3 inh-2=88*;NFkB inh STAT3ct=37*;STAT1 inh STAT3c=28*
CC(C)C(=O)Nc1ccc2oc(-c3cc(F)c(F)cc3Cl)nc2c1	-2	13	2	117	-17	92
O=C(Nc1ccc(O)c(-c2nc3ccccc3o2)c1)C1(c2ccccc2)CCCC1	5	7	0.76	102	-2	98
CN(C)S(=O)(=O)c1ccc(C(=O)Nc2cc(=O)n(C)c(=O)n2C)cc1	0	3	1.3	105	-2	95
CCOc1ccc(C(=O)Nc2ccc3c(c2)OCCO3)cc1[N+](=O)[O-]	19	23	1.1	98	1	82
CC(NC(=O)c1ccccc1NC(=O)c1ccccc1)C(=O)N1CCOCC1 (centres undefined)	8	-3	0.94	99	1	111
CCc1c(C)c2ccc(OCC(=O)OC(C)C)c(C)c2oc1=O	-5	56*	0.92	94	7	54	STAT3 inh-2=48*;NFkB inh STAT3ct=2;STAT1 inh STAT3c=7
CC1CCN(c2nc3ccc(C(=O)N4CCN(Cc5ccc6c(c5)OCO6)CC4)cc3s2)CC1	57	49*	1.6	120	-22	65	STAT3 inh-2=26;NFkB inh STAT3ct=-9;STAT1 inh STAT3c=-49
COc1ccc(CN(C)C(C)C(=O)Nc2ccc(S(=O)(=O)N3CCCC3)cc2)c(OC)c1OC (centres undefined)	14	45*	0.78	75	26	64	STAT3 inh-2=32;NFkB inh STAT3ct=3;STAT1 inh STAT3c=18*
C/C(=N\Nc1ncc(Cl)cc1Cl)c1ccccn1	-70	94*	0.44	36	69*	23
O=S(=O)(c1ccc2oc3ccccc3c2c1)N1CCCC1	-12	1	1.1	98	2	100
Cc1cc(NC(=O)Cc2ccccc2)c2ccccc2n1	6	72*	1	70	32	40	STAT3 inh-2=69*;NFkB inh STAT3ct=22*;STAT1 inh STAT3c=25*
Cc1ccc(-c2nc(NC(=O)c3nn(C)cc3[N+](=O)[O-])sc2C)cc1C	-96	49*	0.97	74	28	62	STAT3 inh-2=28;NFkB inh STAT3ct=17*;STAT1 inh STAT3c=1
Cc1ccc(S(=O)(=O)Nc2ccc(-c3cn4ccc(C)cc4n3)cc2)cc1	0	17	1.2	105	-6	87
CCOC(=O)N1CCN(C(=O)CSCC(=O)Nc2nc(-c3ccc(OC)cc3)cs2)CC1	22	18	1.1	97	4	88
COc1cccc(CNC(=O)CC2C(=O)NCCN2Cc2ccoc2)c1OC (centres undefined)	13	1	1.2	99	-1	101
CC(C)C(NC(=O)c1ccc(C(C)(C)C)cc1)C(=O)Nc1cccc(S(N)(=O)=O)c1 (centres undefined)	3	44*	1.6	110	-12	65	STAT3 inh-2=10;NFkB inh STAT3ct=-2;STAT1 inh STAT3c=-3
O=C(COC(=O)c1n[nH]c2ccccc12)Nc1ccc(S(=O)(=O)N2CCCC2)cc1	5	71*	0.5	96	4	45	STAT3 inh-2=51*;NFkB inh STAT3ct=6;STAT1 inh STAT3c=9
CCCC(=O)c1ccc(N2CCCCCC2)c(F)c1	8	3	2.1	114	-15	102
SMILES	APP 5'UTR act	STAT3 inh-1	NF-kB expr up	STAT1 activator	STAT1 inh	STAT3 act	others
CCCCCn1c(=O)[nH]c2cc(C(=O)NCc3ccc4c(c3)OCO4)ccc2c1=O	0	16	1.1	103	-4	91
Cc1ccsc1/C=C1\CCc2ccccc2C1=O	138*	78*	3.5*	71	32	34	STAT3 inh-2=48*;NFkB inh STAT3ct=11;STAT1 inh STAT3c=-40
Cc1nn(-c2ccccc2Cl)c(Cl)c1/C=N/Nc1cccc(C(=O)O)c1	3	51*	9.8*	81	21	57	STAT3 inh-2=-7;NFkB inh STAT3ct=61*;STAT1 inh STAT3c=46*
COc1cccc(-c2cc(C(=O)Nc3cccc(O)c3)no2)c1	106	89*	6.7*	100	0	29	STAT3 inh-2=50*;NFkB inh STAT3ct=9;STAT1 inh STAT3c=-53
Cc1nn(CC2CC2)c(=O)n1-c1ccccc1F	7	4	1.2	96	4	100
Cc1cc(CNC(=O)c2cccc([N+](=O)[O-])c2C)c2ccccc2n1	-16	51*	0.92	76	25	60	STAT3 inh-2=54*;NFkB inh STAT3ct=14*;STAT1 inh STAT3c=22*
COC(=O)c1cc([N+](=O)[O-])c(-n2ccnc2)c([N+](=O)[O-])c1	4	2	1.2	92	9	96
Cc1nn(C)c(C)c1/C=C/C(=O)c1ccc(Cl)cc1Cl	-4	66*	1.8	76	25	46	STAT3 inh-2=65*;NFkB inh STAT3ct=13*;STAT1 inh STAT3c=16
CCOC(=O)N1CCN(C(=O)CSCC(=O)Nc2nc(-c3ccc(-c4ccccc4)cc3)cs2)CC1	124	72*	1.2	100	0	44	STAT3 inh-2=73*;NFkB inh STAT3ct=15*;STAT1 inh STAT3c=-8
CC(=O)c1cn(CC(=O)Nc2cccc(C)c2C)c2ccccc12	-5	49*	0.8	72	29	60	STAT3 inh-2=44*;NFkB inh STAT3ct=15*;STAT1 inh STAT3c=23*
CN(C)c1ccc(NC(=O)c2cnsn2)cc1	86	50*	1.1	81	19	59	STAT3 inh-2=16;NFkB inh STAT3ct=-14;STAT1 inh STAT3c=-36
CC(=O)Nc1ccc(OS(=O)(=O)c2c(C)cc(C)cc2C)cc1	9	7	0.92	99	-1	99
C=CC[n+]1c(/C=C2\C=Cc3cc(C)ccc3N2CC)ccc2ccccc21	-20	88*	1.1	81	20	24	STAT3 inh-2=88*;NFkB inh STAT3ct=50*;STAT1 inh STAT3c=26*
CC(=O)Nc1ccc(NC(=O)CSc2nnc(C)c(=O)[nH]2)cc1	-7	-10	1.2	101	-1	108
CC1=CN2C(=N)/C(=C/c3ccc([N+](=O)[O-])o3)C(=O)N=C2S1	-48	-11	1.8	101	-1	109
CC(=O)n1cc(-c2ccncc2)c2ccccc21	-46	10	0.86	105	-5	92
CCCCOc1ccc(C(=O)Nc2ccncc2)cc1	19	79*	1	84	18	36	STAT3 inh-2=79*;NFkB inh STAT3ct=4;STAT1 inh STAT3c=14
C/C(=N/NC(=O)c1cccs1)c1c(C)[nH]n(-c2nc3ccccc3s2)c1=O	87	56*	2	103	-4	53	STAT3 inh-2=6;NFkB inh STAT3ct=3;STAT1 inh STAT3c=-4
COc1ccc(N2C(=O)C3CCCN3C2c2ccccc2OC)cc1 (centres undefined)	-6	12	1.2	93	7	97
COc1ccc(N(CCCN2C(=O)c3cccc4cccc(c34)C2=O)C(=O)c2cccnc2)cc1	31	-10	0.8	97	2	110
CCO[C@H]1OC(C(=O)N2CCN(Cc3ccc4c(c3)OCO4)CC2)=C[C@@H](C(C)(C)C)[C@@H]1CCCO	-2	.	0.78	100	1	.
COc1cccc(N(C(=O)CCl)C(C(=O)NCCc2ccccc2)c2cccs2)c1 (centres undefined)	-4	63*	0.12	84	18	47	STAT3 inh-2=95*;NFkB inh STAT3ct=22*;STAT1 inh STAT3c=25*
Cc1csc(NC(=O)CS(=O)(=O)c2ccccc2)n1	10	2	1.6	108	-11	103
C/C(=N\Nc1nc2ccccc2s1)c1ccc2c(c1)OCO2	47	-4	3.4*	121	-23	101

From PubChem
